Sampled rows, rich in hits. Any-hit rate of the full collection: about 2.4%.
S1P4 agonist = human S1P4 receptor agonism; S1P4-expressing cell line, agonist reporter assay; activation, % at 4.98 µM; 220,000 compounds, 0.35% hits; AID 1509; in the data active = activation above about 11%;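 also: 0% = DMSO vehicle and 100% = reference agonist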
NPY1 pot ag = human NPY-Y1 potentiation or agonism, primary screen; P25929; NPY-Y1 expressing cells, potentiator/agonist activation; activation, % at 3.6 µM; 220,000 compounds, 0.37% hits; in the data active = activation above about 33%, passing the limit was not always enough;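 also: cells stimulated with NPY at EC10 then isoproterenol at EC100; 0% = low agonist plus stimulus and 100% = saturating agonist plus stimulus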
NPY-Y2 antag = NPY-Y2 (human) receptor antagonism. P49146. NPY-Y2 expressing cells, antagonist mode. inhibition, % at 2.7 µM. 140,000 compounds, 0.99% hits. AID 793; in the data active = inhibition above about 17%;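 also: 0% = vehicle with agonist challenge and 100% = reference antagonist with challenge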
Target sequence (P49146 whole entry, looked up): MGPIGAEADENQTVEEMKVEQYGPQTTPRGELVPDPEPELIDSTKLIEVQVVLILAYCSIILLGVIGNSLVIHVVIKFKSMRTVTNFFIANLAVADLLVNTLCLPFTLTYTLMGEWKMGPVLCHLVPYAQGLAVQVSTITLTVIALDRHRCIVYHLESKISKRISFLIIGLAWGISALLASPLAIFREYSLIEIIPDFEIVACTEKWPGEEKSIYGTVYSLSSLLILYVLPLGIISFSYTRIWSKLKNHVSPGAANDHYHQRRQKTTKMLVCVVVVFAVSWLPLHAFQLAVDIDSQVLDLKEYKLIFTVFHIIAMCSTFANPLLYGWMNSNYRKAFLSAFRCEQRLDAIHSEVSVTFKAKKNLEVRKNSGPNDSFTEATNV
NPY2 pot ag = human NPY-Y2 potentiation or agonism, primary screen | P49146 | cells expressing NPY-Y2, potentiator/agonist read-out | AID 1359 | 220,000 compounds, 0.45% hits | activation, % at 3.6 µM; in the data active = activation above about 27%;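 also: cells stimulated with NPY near EC25 plus isoproterenol at EC100; 0% = vehicle plus submaximal agonist and 100% = vehicle plus saturating agonist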
S1P4 antag = blocks the human S1P4 receptor; O95977; S1P4-expressing cells, antagonist mode, reporter read-out; inhibition, % at 4.98 µM; 220,000 compounds, 0.26% hits; in the data active = inhibition above about 29%;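 also: 0% = wells stimulated with agonist and 100% = vehicle wells without agonist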
NPY Y1 blocker = antagonists of human neuropeptide Y receptor Y1; HEK293-CNG Y1 cells, membrane potential fluorescence; NPY at EC95, then isoproterenol; inhibition, % at 3.6 µM; 200,000 compounds, 1% hits;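 active = inhibition above the campaign mean inhibition of all tested compounds plus 3 SD, cut at about 20% in these data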;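 also: 0% = DMSO wells given NPY plus isoproterenol and 100% = isoproterenol alone without NPY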
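System: HEK293 cells with Y1 receptor plus CNG channel / Probe or stimulus: NPY 25 nM then isoproterenol 1 µM plus Ro 20-1724 25 µM / Compound: one concentration, 3.6 µM, in 0.4% DMSO / Schedule: compound incubation 1 h at room temperature, readout 45 min post-stimulation / Measured by: membrane potential fluorescence / Read-out: % inhibition of NPY effect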
NPY-Y1 antag ct = antagonizes human NPY-Y1, counter-screen to NPY-Y2 antagonists; 710 compounds, 19% hits; inhibition, % at 3.6 µM; shares compounds with NPY-Y2 antag; cell-based NPY-Y1 antagonism counterscreen; in the data active = inhibition above about 20%;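 also: cells challenged with NPY then isoproterenol with cAMP sensed through a CNG channel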
NPY-Y2 ant conf = confirmation of human neuropeptide Y receptor Y2 antagonists | shares compounds with NPY-Y2 antag | inhibition, % at 2.8 µM | 710 compounds, 32% hits | HEK293 NPY-Y2 CNG channel, membrane potential fluorescence;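 active = mean inhibition of triplicate wells above the hit cutoff set in the primary screen, cut at about 17% in these data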;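 also: 0% = DMSO with NPY challenge and 100% = BIIE0246 high control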
Numbers without * were called inactive.

What do the screens show for `CCOC(=O)c1c(C)n(C)c2ccc(OC(=O)c3ccco3)cc12`?
S1P4 agonist: -0.7; NPY1 pot ag: 6.1; NPY-Y2 antag: -0.5; NPY2 pot ag: -10.4; S1P4 antag: -4.1; NPY Y1 blocker: 9.2

Results for Clc1ccccc1-c1nc2ccccc2c2nc3ccccc3n12 ?
S1P4 agonist: 1.2; NPY1 pot ag: -8.7; NPY-Y2 antag: 18.3*; NPY2 pot ag: -3.6; S1P4 antag: -21.5; NPY Y1 blocker: -0.1; NPY-Y1 antag ct: 16.6; NPY-Y2 ant conf: 12.9

How did CCn1cc(C(=O)O)c(=O)c2cnc(N3CCN(C(=S)Nc4ccccc4Cl)CC3)nc21 do in these assays?
S1P4 agonist: 1.4; NPY1 pot ag: 19.0; NPY2 pot ag: -4.2; S1P4 antag: 6.6

What do the screens show for `Cc1cc(Oc2ccc(-c3ccccc3)cc2)n2ncnc2n1`?
S1P4 agonist: -0.6; NPY1 pot ag: -0.7; NPY-Y2 antag: 20.0*; NPY2 pot ag: -4.7; S1P4 antag: -1.4; NPY Y1 blocker: 3.8; NPY-Y1 antag ct: 0.2; NPY-Y2 ant conf: 2.7

How did Cc1ccc(-c2cc(C(F)F)n3ncc(C(=O)N4CCN(c5ccccn5)CC4)c3n2)cc1 do in these assays?
S1P4 agonist: 0.3; NPY1 pot ag: -27.8; NPY-Y2 antag: 19.9*; NPY2 pot ag: -7.3; S1P4 antag: -6.3; NPY Y1 blocker: 6.2; NPY-Y1 antag ct: 19.1; NPY-Y2 ant conf: 16.9

What do the screens show for `CCOc1ccc(N2C(=O)C(CC(=O)Nc3ccccc3)N(Cc3ccccn3)C2=S)cc1` (centres undefined)?
S1P4 agonist: 0.0; NPY1 pot ag: 22.9; NPY2 pot ag: 13.8; S1P4 antag: 3.9; NPY Y1 blocker: -9.7

How did Cc1onc(-c2ccccc2)c1C(=O)N1CCN(c2ncccn2)CC1 do in these assays?
S1P4 agonist: -0.2; NPY1 pot ag: 0.9; NPY2 pot ag: -5.0; S1P4 antag: 6.8; NPY Y1 blocker: 5.3

What do the screens show for `CC(C)CCNC(=O)c1cccc(S(=O)(=O)N2CCc3ccccc32)c1`?
S1P4 agonist: 1.1; NPY1 pot ag: -3.5; NPY-Y2 antag: 3.8; NPY2 pot ag: -8.7; S1P4 antag: 1.9; NPY Y1 blocker: 3.7

How did N#Cc1nc(-c2cccs2)oc1N1CCN(c2ccccc2)CC1 do in these assays?
S1P4 agonist: -0.4; NPY1 pot ag: -48.8; NPY-Y2 antag: 18.0*; NPY2 pot ag: -6.9; S1P4 antag: -3.8; NPY Y1 blocker: 12.2; NPY-Y1 antag ct: 7.3; NPY-Y2 ant conf: 12.0

How did N/C(=N\OC(=O)COc1ccc(Br)cc1Cl)c1cccnc1 do in these assays?
S1P4 agonist: 0.2; NPY1 pot ag: 19.2; NPY-Y2 antag: 6.6; NPY2 pot ag: -0.1; S1P4 antag: -8.6; NPY Y1 blocker: 6.3

What do the screens show for `CCCC(c1nnnn1C1CCCC1)N1CCN(c2ccccc2F)CC1` (centres undefined)?
S1P4 agonist: 1.1; NPY1 pot ag: -2.6; NPY-Y2 antag: 18.4*; NPY2 pot ag: -16.8; S1P4 antag: -8.4; NPY Y1 blocker: 13.7; NPY-Y1 antag ct: 17.9; NPY-Y2 ant conf: 4.1

Results for Cc1noc(C)c1S(=O)(=O)N(C)CC(=O)NCc1ccccc1 ?
S1P4 agonist: -1.4; NPY1 pot ag: 7.7; NPY-Y2 antag: 0.2; NPY2 pot ag: 2.3; S1P4 antag: 7.9; NPY Y1 blocker: -0.9

Results for COc1ccccc1OCC(O)Cn1c(=N)n(CCN2CCCCC2)c2ccccc21 (centres undefined) ?
S1P4 agonist: -2.1; NPY1 pot ag: -52.7; NPY-Y2 antag: 44.9*; NPY2 pot ag: -7.2; S1P4 antag: 7.8; NPY Y1 blocker: 17.0; NPY-Y1 antag ct: 31.4*; NPY-Y2 ant conf: 38.9*

What do the screens show for `CC(C)n1c(C(=O)OCC(=O)NCc2ccc3c(c2)OCO3)cc2sccc21`?
S1P4 agonist: -1.2; NPY1 pot ag: -27.5; NPY-Y2 antag: 22.2*; NPY2 pot ag: -2.9; S1P4 antag: -2.1; NPY Y1 blocker: 6.4; NPY-Y1 antag ct: 7.8; NPY-Y2 ant conf: 8.1

Results for CC(C)(C)CC(C)(C)NCC(O)COc1c(F)cc(Br)cc1F (centres undefined) ?
S1P4 agonist: -3.7; NPY1 pot ag: -21.3; NPY-Y2 antag: 5.2; NPY2 pot ag: 6.1; S1P4 antag: -6.4; NPY Y1 blocker: 6.8

High-throughput results as filed in PubChem.
